Screening data: PubChem BioAssay, several laboratories
A selection: hits, their analogues and other compounds. The true share with any hit is near 3.4%.
Runt-SMMHC FRET – inhibitors of RUNX1 Runt–CBFb-SMMHC binding, primary screen, biochemical, FRET, Cerulean-Runt, Venus-CBFb-SMMHC, uHTS; inhibition, % at 20 µM; Cerulean-Runt/Venus-CBFb-SMMHC FRET ratio 530/480, 1 h; 220,000 tested, 0.74% active; Runt-related transcription factor 1 (Homo sapiens) + Core-binding factor subunit beta …;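 active = mean inhibition across duplicate retests at 20 µM reaching about 50%, limit read from the data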;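 also: 0% = DMSO wells and 100% = wells with excess untagged CBFb-SMMHC; inhibitors lower the FRET ratio by blocking Runt binding to CBFb-SMMHC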
Runt-CBFb FRET – inhibitors of RUNX1 Runt–CBFb binding, primary screen, biochemical, FRET, Cerulean-Runt, Venus-CBFb, uHTS; Cerulean-Runt/Venus-CBFb FRET ratio 530/480, 1 h; inhibition, % at 20 µM; 220,000 tested, 0.46% active; AID 1496, 2009;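 active = inhibition over about 50% at 20 µM in the single-dose screen, limit read from the data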;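 also: 0% = DMSO wells and 100% = excess unlabeled CBFb competitor control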
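Assay system: Cerulean-Runt domain / Medium: Tris 50 mM pH 7.5, KCl, K2SO4, 0.01% BSA / Timing: protein complex preformed 1 h, compound exposure 1 h, room temperature, dark / Measured by: FRET, excitation 422 nm, emission at 530 and 480 nm / Evaluation: loss of energy transfer signal / Control set: 5 µM unlabeled CBFb as full-inhibition high control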
Wee1 stabilizer – Wee1 degradation inhibitors, primary screen, cell-based, HeLa, Wee1K328M-luciferase, luminescence; 220,000 tested, 1.2% active; HeLa Luc-Wee1K328M stability; 100% = proteasome inhibitor MG132 effect; reporter increase, % at 5 µM; Wee1-like protein kinase (Homo sapiens), P30291;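 active = activation above the mean of all tested compounds plus 3 SD, set per screening run, cut at about 8.8% in these data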;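 also: cells exposed to compound for 20 h before luminescence read; 0% = DMSO alone and 100% = MG132 at 30 µM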
Target sequence (P30291 whole entry K328M): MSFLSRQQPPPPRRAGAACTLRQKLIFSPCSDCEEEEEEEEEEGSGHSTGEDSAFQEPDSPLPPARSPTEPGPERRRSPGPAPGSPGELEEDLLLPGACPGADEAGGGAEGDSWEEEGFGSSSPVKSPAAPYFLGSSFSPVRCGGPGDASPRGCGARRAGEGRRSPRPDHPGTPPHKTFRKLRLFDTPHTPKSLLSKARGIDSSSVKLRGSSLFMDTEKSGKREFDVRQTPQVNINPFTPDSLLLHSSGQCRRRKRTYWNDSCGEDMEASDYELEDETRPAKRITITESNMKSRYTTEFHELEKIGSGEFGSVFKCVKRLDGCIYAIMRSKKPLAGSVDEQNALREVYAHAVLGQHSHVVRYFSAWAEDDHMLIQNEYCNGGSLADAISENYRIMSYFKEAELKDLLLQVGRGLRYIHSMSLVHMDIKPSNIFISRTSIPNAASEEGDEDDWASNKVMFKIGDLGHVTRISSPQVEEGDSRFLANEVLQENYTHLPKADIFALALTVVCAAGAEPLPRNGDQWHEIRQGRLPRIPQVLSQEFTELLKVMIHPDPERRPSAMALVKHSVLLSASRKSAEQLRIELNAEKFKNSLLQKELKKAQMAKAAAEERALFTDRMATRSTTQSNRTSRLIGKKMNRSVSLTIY
PHOSPHO1 block – PubChem AID 1565. Phosphoethanolamine/phosphocholine phosphatase (Homo sapiens), Q8TCT1. recombinant PHOSPHO1, absorbance phosphatase assay. inhibition, % at 13.3 µM. 290,000 tested, 1.1% active; in the data active = inhibition above about 60%
RanGTP-Impb inh – inhibitors of RanGTP-importin-beta interaction, primary screen, biochemical, FRET, CFP-Ran, YFP-importin-beta, homogeneous. Ran GTPase (GTP-bound) - importin-beta complex. cell-free CFP-Ran/YFP-importin-beta FRET ratio. inhibition, % (test concentration not listed). 300,000 tested, 1.1% active;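 active = more than half of the replicate wells show a fall in the fluorescence ratio signal beyond about 16%, limit read from the data, passing the limit was not always enough; inconclusive = exactly half of the replicate wells pass the set limit; inactive = fewer than half of replicates pass the limit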;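 also: 0% = DMSO wells and 100% = Ran loaded with GDP instead of GTP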
HMGR II inh – inhibitors of E. faecalis class II HMGR, primary screen, biochemical, Enterococcus faecalis. HMG-CoA reductase (Enterococcus faecalis, mvaE). 190,000 tested, 0.41% active. inhibition, % at 10 µM. purified E. faecalis HMGR, NADPH absorbance 340 nm kinetic;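 active = inhibition above a set limit, the median over all tested compounds plus 3 SD, cut at about 9.5% in these data; inconclusive = no clear call, values can overlap the other calls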;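 also: enzyme runs in reverse so mevalonate oxidation gives rising NADPH absorbance; 0% = complete reaction with DMSO and 100% = background rate lacking mevalonate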
The depositor's hits bear a star; ? = inconclusive; · = not tested or not shown.

SMILES | Runt-SMMHC FRET | Runt-CBFb FRET | Wee1 stabilizer | PHOSPHO1 block | RanGTP-Impb inh | HMGR II inh
COc1ccc(/C=N/Nc2cc(C)nc3ccc(OC)cc23)c(OC)c1 | · | · | · | 19 | 20* | ·
O=C(C1CCC(=O)N(C2CCCC2)C1)N1CCN(Cc2cccc(F)c2)CC1 (centres undefined) | · | · | · | 75* | -6 | ·
COc1cccc(NC(=O)CSC2=C(C#N)C(c3ccco3)C3=C(CCCC3=O)N2)c1 (centres undefined) | -1 | 4 | 10* | -3 | 1 | 3
Cc1ccc(/C=N/NC(=O)c2nnn(-c3nonc3N)c2CN(C)c2ccccc2)s1 | · | · | · | 29 | 2 | ·
Cc1cc(=O)c2cc(NC(=O)c3ccccc3Cl)ccc2[nH]1 | · | · | · | 3 | 0 | ·
O=C(COC(=O)c1ccco1)c1ccc(S(=O)(=O)N2CCCCC2)cc1 | · | · | · | 24 | 2 | ·
COc1cccc(N2CN(C3CCCCC3)CNC2=S)c1 | 0 | 0 | -3 | 16 | 6 | ·
COC(=O)c1ccccc1NC(=S)NC(=O)COc1ccccc1 | 1 | 1 | 0 | 40 | 3 | -3
Cc1cc(C)c2[nH]c(C(=O)N3CCC(n4nccc4NC(=O)C4CC4)CC3)c(C)c2c1 | · | · | · | 22 | -1 | ·
COc1cccc(CNC(=O)CN2C(=O)CSc3ccc(S(=O)(=O)N4CCOCC4)cc32)c1 | · | · | · | -22 | 2 | ·
CN1CCN(C(=O)C2=C[C@@H](c3ccccc3)C[C@@H](OCc3ccc(CO)cc3)O2)CC1 | 1 | 0 | -1 | 30 | 0 | -7
COc1ccc(CCNC(=O)c2cc(-c3ccccc3)c(N3CCOCC3)s2)cc1OC | · | · | · | · | 1 | ·
NNC(=O)c1ccc(CSc2nc3ccccc3[nH]2)cc1 | 2 | 0 | 1 | 57 | 2 | -4
Cc1[nH]nc(Nc2ccc(Br)cc2)c1[N+](=O)[O-] | -1 | 0 | 9.2* | 24 | -3 | ·
Cc1cccn2c(=O)c3cc(C(=O)NC4CCCC4)c(=N)n(C4CCCC4)c3nc12 | 63* | 18 | -2 | 24 | 180* | -4
COc1ccc(N=C(C)C2=C(O)CSC2=O)cc1 | 0 | 15 | -1 | 89* | -4 | -3
Cc1ccc(SC(C)C(=O)Nc2cccnc2)cc1 (centres undefined) | -8 | -1 | -1 | 60* | 3 | -6
O=C(CCCn1c(=O)[nH]c2ccccc2c1=O)N1CCN(c2ccccn2)CC1 | 2 | -2 | -1 | -6 | 1 | 1
O=c1[nH]c(SCc2ccccc2)nc2c1cnn2-c1ccc(F)cc1 | -6 | 0 | 2 | 12 | 28* | -3
COc1ccccc1C(C)Nc1nc(-c2cccnc2)nc2ccccc12 (centres undefined) | · | · | · | 23 | 5 | ·
CC1CN(c2nc3ccccn3c(=O)c2/C=C(\C#N)C(=O)N2CCOCC2)CC(C)O1 (centres undefined) | -2 | -2 | 3 | 1 | 1 | ·
COc1cc(/C=C(/Sc2nnc(-c3ccc(F)cc3)o2)C(=O)O)ccc1OC(F)F | -5 | 0 | 2 | -2 | 4 | 10*
O=C(O)c1cc2ccccc2cc1Nc1ccccc1 | -2 | 17 | 0 | 33 | -1 | ·
c1ccc2c(c1)NCC1CCCN21 (centres undefined) | · | · | · | 9 | 3 | ·
COc1cc(-c2nnc(SCc3cc(=O)oc4cc(C)ccc34)o2)cc(OC)c1OC | -1 | -9 | -3 | 74* | 0 | -7
C/C(=N\NC(=O)CC#N)c1ccc(Oc2ccccc2)cc1 | 1 | -1 | 7 | 28 | -1 | -3
N=c1c(S(=O)(=O)c2ccccc2)cc2c(=O)n3ccccc3nc2n1C1CCCC1 | · | · | · | 14 | 144* | ·
